Results on 2 compounds are retold here after ChEMBL document CHEMBL4715843, “NO-releasing STAT3 inhibitors suppress BRAF-mutant melanoma growth” (Eur J Med Chem, 2020).

What is called IC50 is the concentration at which inhibition is half-maximal.

Calls of active or inactive are those of the source. No cut-off for these calls is given here.

The test system of experiment [1] is A-375. Description: Cell cycle arrest in human A-375 cells assessed as accumulation at G2-phase at 10 uM measured after 24 hrs by […] (reference value: 9.14 to 10.5%). The experiment is classed as functional. (In western blotting, separated proteins are transferred to a membrane and probed.)
In experiment [2] the target is Signal transducer and activator of transcription 1-alpha/beta (Homo sapiens) (UniProt P42224). Description: Inhibition of STAT1 phosphorylation at Y701 residues in human A-375 cells at 50 uM after 20 hrs by Western blotting analysis. Format: cell-based. Summed up: (§1)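 A375 cells exposed to a dose range of inhibitor for 20 h (overnight), up to 50 µM; lysates immunoblotted for phospho-STAT1 Y701, phospho-STAT5 Y694 and phospho-STAT6 Y641, with actin and/or vinculin as loading controls.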
Chain of Signal transducer and activator of transcription 1-alpha/beta (Homo sapiens) (P42224 whole entry): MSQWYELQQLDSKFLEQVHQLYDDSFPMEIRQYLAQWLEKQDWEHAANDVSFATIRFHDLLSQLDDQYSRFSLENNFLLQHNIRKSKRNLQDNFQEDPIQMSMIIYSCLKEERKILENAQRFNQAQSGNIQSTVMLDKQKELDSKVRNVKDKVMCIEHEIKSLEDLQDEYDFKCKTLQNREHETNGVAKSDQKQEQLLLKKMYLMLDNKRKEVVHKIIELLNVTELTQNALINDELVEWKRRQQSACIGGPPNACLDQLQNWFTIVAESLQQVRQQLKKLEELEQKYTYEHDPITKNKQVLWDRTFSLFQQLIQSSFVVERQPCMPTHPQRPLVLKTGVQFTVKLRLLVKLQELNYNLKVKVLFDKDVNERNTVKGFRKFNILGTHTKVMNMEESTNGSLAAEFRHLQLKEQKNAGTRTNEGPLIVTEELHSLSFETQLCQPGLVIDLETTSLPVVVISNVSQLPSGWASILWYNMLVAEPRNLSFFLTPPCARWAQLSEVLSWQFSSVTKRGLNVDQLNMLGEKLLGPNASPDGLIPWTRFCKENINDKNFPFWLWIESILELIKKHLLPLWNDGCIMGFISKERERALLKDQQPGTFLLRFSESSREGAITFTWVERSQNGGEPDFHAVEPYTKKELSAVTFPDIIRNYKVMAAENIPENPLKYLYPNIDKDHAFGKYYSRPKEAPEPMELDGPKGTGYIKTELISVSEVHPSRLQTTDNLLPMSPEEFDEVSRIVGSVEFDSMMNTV

For the next experiment, the system named is HFF. Kind of experiment: Cytotoxicity against HFF assessed as inhibition of cell proliferation by MTS assay. Format: cell-based, Homo sapiens. As to conditions: Homo sapiens, HFF; read-out: IC50. In general terms: Tetrazolium assays rely on reduction of a dye to a coloured formazan, in cell work by metabolically active cells.
Experiment [3] addresses T1, Signal transducer and activator of transcription 3 (Homo sapiens, UniProt P40763). Kind of experiment: Inhibition of STAT3 in human SB-590885-sensitive 451Lu cells assessed as reduction in PAX3 expression measured after 12 hrs by Western blot analysis. The following applies: dose 10-25 µM. Summed up:
(§2)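 451 Lu and MEL 1617 pairs, sensitive and resistant; resistant lines maintained in RPMI with 1 µM PLX4720. Treated with 10 and 25 µM for 12 h versus DMSO. Lysates (60 µg protein, 10% SDS-PAGE) immunoblotted for Ser727- and Tyr705-phospho-STAT3, total STAT3, total PAX3, with actin.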

Experiment [4] addresses T1, Signal transducer and activator of transcription 3. Description: Inhibition of STAT3 phosphorylation at S727 residue in human SB-590885-resistant MEL1617 cells at 10 to 25 uM measured after 12 hrs by Western blot analysis. The following applies: dose 10-25 µM. Format: cell-based. Summed up: as §2
Experiment [5] is described as follows: Drug metabolism in pH 7.4 phosphate buffer assessed as nitric oxide release at 100 uM measured after 2 hrs by Griess reagent based colorimetric method. Summed up: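 Compound at 100 µM was held at room temperature in pH 7.4 phosphate buffer with 5 mM DTT and 2% DMSO for 2 or 48 h. Griess reagent was added, and after 30 min absorbance was read at 548 nm. NO release (mol NO/mol compound) was derived from a sodium nitrite calibration curve.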
(The Griess reaction detects nitrite, a stable product of nitric oxide.)

The target of experiment [6] is T1, Signal transducer and activator of transcription 3. Description: Inhibition of STAT3 in human SB-590885-resistant 451Lu cells assessed as reduction in PAX3 expression measured after 12 hrs by Western blot analysis. As to conditions: dose 10-25 µM. An outline of the steps: as §2
Experiment [7] concerns A-375. Description: Cell cycle arrest in human A-375 cells assessed as accumulation at S-phase at 10 uM measured after 24 hrs by […] (reference value: 33.6 to 33.7%). Format: functional.
Experiment [8] has as its target T1, Signal transducer and activator of transcription 3. Kind of experiment: Inhibition of STAT3 phosphorylation at Y705 residue in human SB-590885-sensitive 451Lu cells measured after 12 hrs by Western blot analysis. As to conditions: dose 10-25 µM. Summed up:
as §2

For experiment [9], the system named is A-375. Description: Cell cycle arrest in human A-375 cells assessed as accumulation at G1-phase at 25 uM measured after 24 hrs by […] (reference value: 55.5 to 56.2%). Format: functional.
Experiment [10] concerns the target T1, Signal transducer and activator of transcription 3. Kind of experiment: Inhibition of STAT3 in human SB-590885-sensitive 451Lu cells assessed as reduction in STAT3 transcriptional activity measured after 12 hrs by Dual-luciferase reporter gene assay. An outline of the steps: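 Cells co-transfected with inducible STAT3-responsive firefly luciferase and constitutive Renilla luciferase constructs (40:1) using Lipofectamine 3000. After 48 h, dose series in DMSO vehicle applied for 12 h, followed by dual-luciferase readout. Firefly signal normalized to Renilla and compared with untreated cells. Run in triplicate; IC50 taken from dose–response curves.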

The subject of experiment [11] is A-375. Description: Cell cycle arrest in human A-375 cells assessed as accumulation at G2-phase at 25 uM measured after 24 hrs by […] (reference value: 9.14 to 10.5%). The experiment is classed as functional.
Another experiment deals with MCF-10A. Description: Cytotoxicity against human MCF-10A cells assessed as inhibition of cell proliferation by MTS assay. The experiment is classed as cell-based. The following applies: Homo sapiens, MCF-10A; read-out: IC50.
Experiment [12] deals with T1, Signal transducer and activator of transcription 3. Description: Inhibition of STAT3 phosphorylation at Y705 residue in human SB-590885-resistant MEL1617 cells at 10 to 25 uM measured after 12 hrs by Western blot analysis. As to conditions: dose 10-25 µM. The experiment is classed as cell-based. Summed up:
as §2

Experiment [13] concerns A-375. Kind of experiment: Cytotoxicity against human A-375 cells assessed as inhibition of cell proliferation measured after 48 hrs by MTS assay. The experiment is classed as functional, cell-based. As to conditions: A-375, 48 h. An outline of the steps:
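Cells were exposed to a dose range of inhibitor for 48 h, and viability was read by MTS assay in triplicate. GI50 was taken as the concentration giving 50% growth inhibition, averaged from three independent experiments. A375 was cultured in RPMI-1640 with Glutamax. A549 and NCI-H157 were kept in RPMI-1640, and MIA PaCa-2 and U87-MG in DMEM.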

The test system of experiment [14] is A-375. Kind of experiment: Inhibition of colony formation in human A-375 cells measured over 10 days by crystal violet staining based assay. Format: functional, cell-based. As to conditions: dose 0.1-10 µM, time 10.0 day. Summed up: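 A375 cells seeded at 2500/well in RPMI with 5% FBS, settled overnight, then given a dose series and grown 14 days (10 days in the results text). Fixed in 4% paraformaldehyde for 15 min, stained with 0.2% crystal violet in 20% methanol for 10 min, washed and imaged. Experiment run twice.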

Another experiment relates to MOLT-4. Description: Anticancer activity against human MOLT-4 cells assessed as cell growth inhibition at 10 uM measured after 48 hrs by SRB assay relative to control. Format: functional. As to conditions: read-out: GI. Summed up: (§3)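 NCI 60-cell-line screen. Cells in RPMI with 5% FBS were plated at 5,000–40,000 cells/well by doubling time and preincubated 24 h at 37 °C. Compound was added at a single 10 µM for 48 h, then cells were fixed with cold TCA (10% final) and stained with 0.4% SRB. Absorbance at 515 nm gave percent growth versus untreated control and time-zero cells.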

For another experiment, the system named is LOX IMVI. Kind of experiment: Anticancer activity against human LOX IMVI cells assessed as cell growth inhibition at 10 uM measured after 48 hrs by SRB assay relative to control. Format: functional. As to conditions: read-out: GI. Summed up:
as §3

For experiment [15], the target named is T1, Signal transducer and activator of transcription 3. Kind of experiment: Inhibition of STAT3 phosphorylation at Y705 residue in human SB-590885-resistant 451Lu cells measured after 12 hrs by Western blot analysis. The following applies: dose 10-25 µM. An outline of the steps: as §2
In experiment [16] the test system is A-375. Description: Cell cycle arrest in human A-375 cells assessed as accumulation at G1-phase at 10 uM measured after 24 hrs by […] (reference value: 55.5 to 56.2%). Format: functional.
The target in experiment [17] is Signal transducer and activator of transcription 5A (Homo sapiens) (UniProt P42229). Description: Inhibition of STAT5 phosphorylation at Y694 residues in human A-375 cells at 50 uM after 20 hrs by Western blotting analysis. The experiment is classed as cell-based. Summed up:
as §1

Experiment [18] concerns the target T1, Signal transducer and activator of transcription 3. Description: Inhibition of STAT3 phosphorylation at S727 residue in human SB-590885-resistant 451Lu cells measured after 12 hrs by Western blot analysis. The following applies: dose 10-25 µM. An outline of the steps:
as §2

In experiment [19] the target is Mitogen-activated protein kinase; ERK1/ERK2 (Homo sapiens) (UniProt P27361+P28482). Kind of experiment: Inhibition of ERK1/2 phosphorylation in human A-375 cells at 5 to 50 uM after 12 hrs by Western blotting analysis. As to conditions: dose 5-50 µM. Format: cell-based.
Chain of Mitogen-activated protein kinase; ERK1/ERK2 (Homo sapiens) (P27361 whole entry, looked up): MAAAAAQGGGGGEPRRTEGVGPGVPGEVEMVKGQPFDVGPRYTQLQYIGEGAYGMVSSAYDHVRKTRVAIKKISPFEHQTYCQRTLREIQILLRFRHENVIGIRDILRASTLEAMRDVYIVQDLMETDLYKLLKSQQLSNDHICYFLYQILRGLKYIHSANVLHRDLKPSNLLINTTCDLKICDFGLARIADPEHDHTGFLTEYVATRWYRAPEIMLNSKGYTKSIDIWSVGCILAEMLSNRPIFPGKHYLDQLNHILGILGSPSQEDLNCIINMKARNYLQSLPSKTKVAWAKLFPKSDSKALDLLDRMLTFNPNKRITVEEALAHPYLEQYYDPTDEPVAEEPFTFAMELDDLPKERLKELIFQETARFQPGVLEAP
Chain of Mitogen-activated protein kinase; ERK1/ERK2 (Homo sapiens) (P28482 whole entry, looked up): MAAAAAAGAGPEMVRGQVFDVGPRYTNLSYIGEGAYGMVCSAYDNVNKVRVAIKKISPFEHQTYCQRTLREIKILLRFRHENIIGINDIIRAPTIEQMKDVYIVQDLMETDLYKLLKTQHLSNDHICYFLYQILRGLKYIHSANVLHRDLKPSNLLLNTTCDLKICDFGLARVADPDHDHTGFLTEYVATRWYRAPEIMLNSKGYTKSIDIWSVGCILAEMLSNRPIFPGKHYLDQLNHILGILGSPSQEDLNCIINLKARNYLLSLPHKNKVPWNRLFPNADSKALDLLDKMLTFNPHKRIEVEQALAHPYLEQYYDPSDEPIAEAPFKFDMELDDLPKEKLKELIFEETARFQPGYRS

T1 sequence (P40763 whole entry): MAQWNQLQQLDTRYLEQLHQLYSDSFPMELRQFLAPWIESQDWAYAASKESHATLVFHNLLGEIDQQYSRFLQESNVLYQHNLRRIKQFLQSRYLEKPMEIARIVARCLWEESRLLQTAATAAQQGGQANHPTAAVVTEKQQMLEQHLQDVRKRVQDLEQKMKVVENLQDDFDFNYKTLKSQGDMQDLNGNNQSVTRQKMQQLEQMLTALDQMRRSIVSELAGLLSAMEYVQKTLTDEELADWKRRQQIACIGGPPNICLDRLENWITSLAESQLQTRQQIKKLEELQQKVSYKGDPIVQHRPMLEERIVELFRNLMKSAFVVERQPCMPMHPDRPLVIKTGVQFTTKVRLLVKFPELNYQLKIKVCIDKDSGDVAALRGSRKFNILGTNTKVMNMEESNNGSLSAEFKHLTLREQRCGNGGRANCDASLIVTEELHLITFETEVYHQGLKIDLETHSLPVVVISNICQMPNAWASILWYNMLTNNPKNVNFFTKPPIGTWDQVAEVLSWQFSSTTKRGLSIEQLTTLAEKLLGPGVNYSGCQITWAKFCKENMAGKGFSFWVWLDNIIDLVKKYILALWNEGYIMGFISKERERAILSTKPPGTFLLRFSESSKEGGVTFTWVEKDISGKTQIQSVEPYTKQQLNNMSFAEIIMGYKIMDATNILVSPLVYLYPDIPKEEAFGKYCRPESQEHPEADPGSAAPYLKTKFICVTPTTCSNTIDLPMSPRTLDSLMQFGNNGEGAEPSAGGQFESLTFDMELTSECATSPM
Chain of Signal transducer and activator of transcription 5A (Homo sapiens) (P42229 whole entry): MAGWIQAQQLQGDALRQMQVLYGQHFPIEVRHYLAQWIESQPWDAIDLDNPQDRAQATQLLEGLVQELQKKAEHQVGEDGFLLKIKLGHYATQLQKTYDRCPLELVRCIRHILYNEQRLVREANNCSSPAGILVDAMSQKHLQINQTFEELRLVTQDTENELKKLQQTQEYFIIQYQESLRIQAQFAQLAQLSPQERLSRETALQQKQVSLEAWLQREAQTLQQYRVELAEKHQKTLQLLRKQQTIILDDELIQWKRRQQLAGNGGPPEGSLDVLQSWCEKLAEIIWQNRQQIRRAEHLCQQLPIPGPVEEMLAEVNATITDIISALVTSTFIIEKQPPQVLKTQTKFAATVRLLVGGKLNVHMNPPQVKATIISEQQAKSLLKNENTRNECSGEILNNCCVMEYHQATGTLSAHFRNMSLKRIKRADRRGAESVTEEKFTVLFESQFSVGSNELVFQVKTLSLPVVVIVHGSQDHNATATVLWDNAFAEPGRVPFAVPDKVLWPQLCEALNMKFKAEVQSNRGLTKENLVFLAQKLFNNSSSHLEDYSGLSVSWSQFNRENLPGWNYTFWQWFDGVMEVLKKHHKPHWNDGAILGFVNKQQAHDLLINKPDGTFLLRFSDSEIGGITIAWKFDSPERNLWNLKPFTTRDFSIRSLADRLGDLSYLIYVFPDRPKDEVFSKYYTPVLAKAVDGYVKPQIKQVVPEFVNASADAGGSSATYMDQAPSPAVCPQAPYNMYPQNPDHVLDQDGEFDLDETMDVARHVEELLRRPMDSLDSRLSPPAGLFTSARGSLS

As to `C=CCn1c(SCC(=O)Nc2ccc(/C(C)=N\O)cc2)nnc1-c1cc(-c2ccc(Cl)cc2)nc2ccccc12`, the Activity with A-375 [1] was 14.9%; in the experiment on A-375 [7], 24.9%; with A-375 [9], 61.1%; with A-375 [11], 15.7%; with A-375 [16] it was 56.7%. Further, the inhibition entry in experiment [2], in experiment [17] and in [19] was “inactive” in each case. For the same compound, the IC50 was 200 µM in the experiment on HFF, 7.9 µM in experiment [10], 92.9 µM in the experiment with MCF-10A and 1.9 µM in the experiment on A-375 [13]. The inhibition result (in experiment [3]; in experiment [6]; in experiment [8]; in the experiment with A-375 [14]; in [15]; in experiment [18]) was “Dose-dependent effect” each time. Further, the inhibition entry in [4] and in experiment [12] was “Active” each time. Moreover, in [5], the Drug metabolism came out at 15%. In addition, the inhibition of growth at 10 µM in the experiment with MOLT-4 and with LOX IMVI was 100% in each case.
`C=CCn1c(SCC(=O)Nc2ccc(/C(C)=N\O)cc2)nnc1-c1cc(-c2ccccc2)nc2ccccc12`: the Activity with A-375 [1] turned out to be 14.9%; in the experiment on A-375 [7], 18.8%; in the experiment on A-375 [9], 75.4%; with A-375 [11] it was 11.2%; in the experiment with A-375 [16], 63%. Besides, the inhibition entry in experiment [2], in experiment [17] and in experiment [19] was “inactive” each time. Besides, the IC50 with HFF came to 54.4 µM; in experiment [10], 6.3 µM; in the experiment on MCF-10A, 100 µM; in the experiment on A-375 [13], 7.7 µM. The inhibition result (in experiment [3]; in experiment [6]; in experiment [8]; with A-375 [14]; in experiment [15]; in [18]) was “Dose-dependent effect” in each case. The inhibition result in experiment [4] and in experiment [12] was “Active” each time. Moreover, the Drug metabolism in [5] amounted to 15%. The inhibition of growth at 10 µM with MOLT-4 and in the experiment with LOX IMVI was 76% in each case.
